What was measured:
[1] = Antiplatelet activity in human platelet rich plasma assessed as inhibition of ADP-induced aggregation preincubated for 1 min before 5-HT and ADP challenge measured after 3 mins by turbidimetry
[2] = biological target: 5-hydroxytryptamine receptor 2A (Homo sapiens, UniProt P28223); assay: Displacement of [125I]DOI from human recombinant 5HT2A receptor expressed in HEK293 cells by scintillation counting; assay type: cell-based
Outline: (§1)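 Crude plasma membranes from HEK293 cells stably expressing the human receptor (5–25 μg protein), in 20 mM HEPES pH 7.4 with 10 mM MgCl2. Incubated with 0.5 nM [125I]DOI and test compound (1 pM–10 μM) for 1 h at room temperature; nonspecific binding defined with 10 μM cold DOI. Filtered, washed with ice-cold Tris buffer and scintillation counted in triplicate.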

[3] = biological target: T1, 5-hydroxytryptamine receptor 2C (Homo sapiens, UniProt P28335); assay: Displacement of [125I]DOI from human recombinant 5HT2C receptor expressed in HEK293 cells by scintillation counting; assay type: cell-based
T1 sequence (P28335 whole entry): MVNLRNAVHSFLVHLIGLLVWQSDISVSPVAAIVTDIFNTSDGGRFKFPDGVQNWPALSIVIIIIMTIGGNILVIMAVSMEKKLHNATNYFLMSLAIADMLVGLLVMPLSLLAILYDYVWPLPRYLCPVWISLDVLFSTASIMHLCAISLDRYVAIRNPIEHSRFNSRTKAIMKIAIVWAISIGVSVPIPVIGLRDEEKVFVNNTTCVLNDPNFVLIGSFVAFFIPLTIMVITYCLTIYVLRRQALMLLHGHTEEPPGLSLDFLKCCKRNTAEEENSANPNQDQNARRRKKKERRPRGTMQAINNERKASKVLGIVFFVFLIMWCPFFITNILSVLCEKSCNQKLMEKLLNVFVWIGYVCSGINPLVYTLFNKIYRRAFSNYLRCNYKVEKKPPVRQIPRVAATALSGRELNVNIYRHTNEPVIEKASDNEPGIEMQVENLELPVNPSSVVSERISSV
Outline: as §1

hERG (KCNH2) [4] = biological target: T2, hERG (KCNH2) (Homo sapiens, UniProt Q12809); assay: Inhibition of human ERG at 3 uM by patch clamp assay
[5] = Half life in Sprague-Dawley rat at 10 mg/kg, po by HPLC/MS/MS analysis; assay type: ADME, organism-based; set-up: dose 10 mg/kg, route oral; settings: in vivo
Outline: (§2)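 Male rats fasted overnight before oral dosing; 10 mg/kg po and 2 mg/kg iv in 80% PEG400/20% phosphate buffered saline. Jugular vein blood was sampled at 0.25–21 h over 24 h, and heparin plasma was assayed by HPLC/MS/MS (MRM, positive electrospray, internal standard; LLOQ 1 ng/mL, ULOQ 2000 ng/mL). %F is taken relative to the 2 mg/kg iv dose. Mean of n = 3 animals.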

[6] = biological target: Voltage-gated inwardly rectifying potassium channel KCNH2 (Homo sapiens, UniProt Q12809); assay: Inhibition of human ERG by patch clamp assay
[7] = Cmax in Sprague-Dawley rat at 10 mg/kg, po after 24 hrs by HPLC/MS/MS assay; assay type: ADME, organism-based; set-up: dose 10 mg/kg, route oral; settings: in vivo
Outline: as §2

[8] = Volume of distribution at steady state in Sprague-Dawley rat at 2 mg/kg, iv after 24 hrs by HPLC/MS/MS analysis; assay type: ADME, organism-based; set-up: dose 2 mg/kg, route intravenous; settings: in vivo, read-out: Vdss
Outline: as §2

[9] = AUC (0 to last) in Sprague-Dawley rat at 10 mg/kg, po after 24 hrs by HPLC/MS/MS analysis; assay type: ADME, organism-based; set-up: time 0 - last, dose 10 mg/kg, route oral; settings: plasma
Outline: as §2

hERG (KCNH2) [10] = biological target: T2, hERG (KCNH2); assay: Inhibition of human ERG at 1 uM by patch clamp assay
[11] = Total clearance in Sprague-Dawley rat at 2 mg/kg, iv after 24 hrs by HPLC/MS/MS analysis; assay type: ADME, organism-based; set-up: dose 2 mg/kg, route intravenous; settings: in vivo
Outline: as §2

[12] = Bioavailability in Sprague-Dawley rat at 2 mg/kg, iv after 24 hrs by HPLC/MS/MS analysis; assay type: ADME, organism-based; settings: in vivo
Outline: as §2

T2 sequence (Q12809 whole entry): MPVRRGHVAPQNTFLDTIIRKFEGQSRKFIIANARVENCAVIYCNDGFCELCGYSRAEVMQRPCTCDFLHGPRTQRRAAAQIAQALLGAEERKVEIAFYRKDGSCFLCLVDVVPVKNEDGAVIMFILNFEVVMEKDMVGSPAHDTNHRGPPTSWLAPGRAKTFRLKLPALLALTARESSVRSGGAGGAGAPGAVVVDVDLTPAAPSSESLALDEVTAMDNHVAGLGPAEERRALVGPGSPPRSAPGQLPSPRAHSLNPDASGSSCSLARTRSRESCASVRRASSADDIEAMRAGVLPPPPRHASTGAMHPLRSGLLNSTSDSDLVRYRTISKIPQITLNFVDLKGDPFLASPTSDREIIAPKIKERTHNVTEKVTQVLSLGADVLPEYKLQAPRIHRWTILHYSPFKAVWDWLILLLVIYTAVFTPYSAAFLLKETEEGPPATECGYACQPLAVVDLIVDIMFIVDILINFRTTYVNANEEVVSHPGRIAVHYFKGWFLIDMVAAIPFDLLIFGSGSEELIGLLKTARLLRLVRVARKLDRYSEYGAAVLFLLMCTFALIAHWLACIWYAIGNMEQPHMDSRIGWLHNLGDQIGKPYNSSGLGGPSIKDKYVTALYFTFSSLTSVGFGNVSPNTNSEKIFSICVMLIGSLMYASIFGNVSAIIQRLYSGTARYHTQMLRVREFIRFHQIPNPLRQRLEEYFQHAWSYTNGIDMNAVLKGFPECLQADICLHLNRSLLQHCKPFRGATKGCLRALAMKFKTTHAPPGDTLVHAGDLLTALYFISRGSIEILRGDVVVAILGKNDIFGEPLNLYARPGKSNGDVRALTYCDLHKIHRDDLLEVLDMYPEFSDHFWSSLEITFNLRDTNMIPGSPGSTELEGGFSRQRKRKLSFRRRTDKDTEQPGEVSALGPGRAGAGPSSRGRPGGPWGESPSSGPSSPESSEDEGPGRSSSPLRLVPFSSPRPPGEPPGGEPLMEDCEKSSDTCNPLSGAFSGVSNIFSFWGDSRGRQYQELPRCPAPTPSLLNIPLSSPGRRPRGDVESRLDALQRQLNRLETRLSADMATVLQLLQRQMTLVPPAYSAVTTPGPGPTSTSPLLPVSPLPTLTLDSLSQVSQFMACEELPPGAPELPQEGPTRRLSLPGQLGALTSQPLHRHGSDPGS
Chain of 5-hydroxytryptamine receptor 2A (P28223 whole entry): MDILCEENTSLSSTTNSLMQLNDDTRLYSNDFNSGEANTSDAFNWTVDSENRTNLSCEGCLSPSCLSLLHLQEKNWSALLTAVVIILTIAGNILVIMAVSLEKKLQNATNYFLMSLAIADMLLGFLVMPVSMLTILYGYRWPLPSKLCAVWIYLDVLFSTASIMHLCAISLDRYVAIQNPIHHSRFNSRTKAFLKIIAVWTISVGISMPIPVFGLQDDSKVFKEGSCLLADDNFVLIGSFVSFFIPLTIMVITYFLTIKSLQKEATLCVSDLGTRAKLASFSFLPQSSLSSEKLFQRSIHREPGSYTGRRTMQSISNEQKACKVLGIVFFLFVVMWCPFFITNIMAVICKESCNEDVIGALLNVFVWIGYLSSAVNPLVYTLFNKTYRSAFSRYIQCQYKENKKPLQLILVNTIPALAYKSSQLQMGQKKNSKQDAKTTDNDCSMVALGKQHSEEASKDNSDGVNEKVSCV
Chain of Voltage-gated inwardly rectifying potassium channel KCNH2 (Q12809 whole entry): as the sequence (Q12809 whole entry) above

IC50 [1] [nM]	Ki [2] [nM]	Ki [3] [µM]	half-life [5] [min]	Cmax [7] [ng/mL]	Vd [8] [L/kg]	AUC(0-t) at 24 h [9] [ng·h/mL]	clearance [11] [mL/min/kg]	bioavailability [12] [%]	Compound	inhibition at 3 µM (hERG (KCNH2) [4]) [%]	IC50 [6] [µM]	inhibition at 1 µM (hERG (KCNH2) [10]) [%]
40	15	> 10							CC(=O)N1CCN(CCOc2ccc(NC(=O)c3cccc(F)c3)cc2-c2ccnn2C)CC1			
29	4.1	> 10							Cn1nccc1-c1cc(NC(=O)c2ccc(F)c(F)c2)ccc1OCCN1CCOCC1	56		
189	12	9.25							Cn1nccc1-c1cc(NC(=O)c2cccc(C(F)(F)F)c2)ccc1OCCN1CCC(F)(F)C1	50		
27	8.6	> 10	90	56	11.7	171	233	22	Cn1nccc1-c1cc(NC(=O)c2ccc(F)cc2F)ccc1OCCN1CCOCC1		4.1	16
57	5.1	5.89							COc1cccc(C(=O)Nc2ccc(OCCN3CCN(C(N)=O)CC3)c(-c3ccnn3C)c2)c1	17		
145	4.3	5.61							CC(=O)N1CCN(CCOc2ccc(NC(=O)c3cccc(C(F)(F)F)c3)cc2-c2ccnn2C)CC1	75		
127	5.3	> 10							Cn1ncc(Cl)c1-c1cc(NC(=O)c2cccc(C(F)(F)F)c2)ccc1OCCN1CCNC(=O)C1	53		
2	1.9	0.225	168	453	5.4	3830	18.3	43	Cn1nccc1-c1cc(NC(=O)c2ccc(C(F)(F)F)cc2)ccc1OCCN1CCCC1			66
18	0.7	> 10	108	202	5.1	288	160	27	Cn1nccc1-c1cc(NC(=O)c2cccc(C(F)(F)F)c2)ccc1OCCN1CCOCC1			
6.9	2.2	2.35							COc1cccc(C(=O)Nc2ccc(OCCN)c(-c3ccnn3C)c2)c1	22		
77	4.5	> 10							COc1cccc(C(=O)Nc2ccc(OCCN3CCN(C(C)=O)CC3)c(-c3ccnn3C)c2)c1	24		
